Assay results from ChEMBL document CHEMBL4402580, “Structure-Activity Relationship Studies of Tetrahydroquinolone Free Fatty Acid Receptor 3 Modulators” (J Med Chem, 2020).
Values belong to the compound of their own block, whether it stands above or below them. The source made the active and inactive calls. No cut-off for these calls is given here.

Columns and labels:
[1] = molecular target: T1, Free fatty acid receptor 3 (Homo sapiens) (UniProt O14843)
T1 sequence (whole entry): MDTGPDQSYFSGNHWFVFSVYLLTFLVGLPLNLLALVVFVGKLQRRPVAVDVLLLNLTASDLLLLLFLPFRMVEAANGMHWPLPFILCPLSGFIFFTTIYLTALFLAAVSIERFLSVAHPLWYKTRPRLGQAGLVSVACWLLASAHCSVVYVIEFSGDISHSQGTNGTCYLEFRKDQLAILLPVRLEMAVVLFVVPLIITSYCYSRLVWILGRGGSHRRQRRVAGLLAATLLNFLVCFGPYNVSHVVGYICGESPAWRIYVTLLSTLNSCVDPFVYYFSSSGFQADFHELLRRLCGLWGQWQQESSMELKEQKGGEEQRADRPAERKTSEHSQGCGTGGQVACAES

[2] = molecular target: T1, Free fatty acid receptor 3 (Homo sapiens); experiment: (§1) Positive allosteric modulation at human FFA3 receptor stably expressed in Flp-In T-Rex HEK293 cells cotransfected with eYFP assessed as inhibition of forskolin-induced cAMP production measured after 1 hr in presence of 1 uM propionate by fluorescence plate reader assay; type: functional, cell-based
[3] = molecular target: Voltage-dependent L-type calcium channel subunit alpha-1C (Homo sapiens, UniProt Q13936); experiment: Displacement of [3H]-PN200-110 from recombinant full length human L-type calcium channel expressed in HEK293 cells at 10 uM incubated for 120 mins by radiometric scintillation counting method; type: cell-based; details: hek293, 2 h
[4] = molecular target: T2, Free fatty acid receptor 2 (Homo sapiens) (UniProt O15552); experiment: Agonist activity at human C-terminal eYFP tagged FFA2 receptor stably expressed in Flp-In T-Rex 293 cells assessed as inhibition of forskolin-induced cAMP production at 10 uM after 30 mins by HTR-FRET assay; type: functional, cell-based
T2 sequence (whole entry): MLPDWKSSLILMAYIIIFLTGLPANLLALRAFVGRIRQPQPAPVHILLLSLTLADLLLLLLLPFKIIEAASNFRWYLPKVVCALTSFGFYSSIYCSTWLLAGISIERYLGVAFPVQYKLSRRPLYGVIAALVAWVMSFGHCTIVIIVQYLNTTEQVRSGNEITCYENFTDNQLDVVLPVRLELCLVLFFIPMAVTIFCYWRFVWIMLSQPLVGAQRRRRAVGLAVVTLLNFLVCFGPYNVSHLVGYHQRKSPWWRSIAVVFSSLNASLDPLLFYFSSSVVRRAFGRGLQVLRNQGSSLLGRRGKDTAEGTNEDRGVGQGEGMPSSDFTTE

[5] = molecular target: Free fatty acid receptor 1 (Homo sapiens) (UniProt O14842); experiment: Agonist activity at human C-terminal eYFP tagged FFA1 receptor stably expressed in HEK293T cells cotransfected with nano-luciferase assessed as recruitment of beta-arrestin2 at 10 uM followed by TUG-770 addition prior to compound treatment by BRET assay; type: cell-based
[6] = molecular target: G-protein coupled receptor 84 (Homo sapiens) (UniProt Q9NQS5); experiment: Agonist activity at human C-terminal Gia tagged GPR84 receptor stably expressed in Flp-In T-Rex 293 cells assessed as inhibition of forskolin-induced cAMP production at 10 uM after 45 mins by HTR-FRET assay; type: functional, cell-based
[7] = molecular target: T3, Free fatty acid receptor 3 (Homo sapiens, UniProt O14843); experiment: as §1; type: functional, cell-based
T3 sequence (O14843 whole entry): T1 sequence (whole entry)

[8] = molecular target: T4, Free fatty acid receptor 4 (Homo sapiens) (UniProt Q5NUL3); experiment: Agonist activity at human C-terminal eYFP tagged FFA4 receptor stably expressed in HEK293T cells cotransfected with nano-luciferase assessed as recruitment of beta-arrestin2 at 10 uM followed by TUG-891 addition prior to compound treatment by BRET assay; type: cell-based
T4 sequence (whole entry): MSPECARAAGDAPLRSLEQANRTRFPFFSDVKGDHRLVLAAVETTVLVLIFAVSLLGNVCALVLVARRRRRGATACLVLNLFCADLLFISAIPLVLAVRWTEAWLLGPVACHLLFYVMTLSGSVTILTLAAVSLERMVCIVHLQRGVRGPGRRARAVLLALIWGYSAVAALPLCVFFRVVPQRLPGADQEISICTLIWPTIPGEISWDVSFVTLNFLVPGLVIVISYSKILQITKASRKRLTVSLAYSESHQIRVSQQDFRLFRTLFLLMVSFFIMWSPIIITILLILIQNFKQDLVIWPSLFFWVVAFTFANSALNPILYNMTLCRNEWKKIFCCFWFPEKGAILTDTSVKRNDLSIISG

[9] = molecular target: T5, Free fatty acid receptor 3 (Mus musculus) (UniProt Q3UFD7); experiment: Agonist activity at FFA3 in C57/BL6 mouse DRG neurons assessed as increase in intracellular calcium level at 5 uM by Fura-8/AM staining based inverted fluorescence microscopy; type: functional, cell-based
T5 sequence (whole entry): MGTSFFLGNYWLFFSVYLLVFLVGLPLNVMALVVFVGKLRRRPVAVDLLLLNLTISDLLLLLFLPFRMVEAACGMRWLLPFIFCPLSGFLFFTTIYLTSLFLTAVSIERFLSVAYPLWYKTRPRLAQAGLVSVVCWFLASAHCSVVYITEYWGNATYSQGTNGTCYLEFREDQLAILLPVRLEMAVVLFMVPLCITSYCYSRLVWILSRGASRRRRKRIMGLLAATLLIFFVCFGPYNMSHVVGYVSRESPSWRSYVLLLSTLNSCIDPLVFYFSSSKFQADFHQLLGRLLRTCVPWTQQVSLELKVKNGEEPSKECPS
Procedure, shortened: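 Mouse colonic-innervating DRGs (T9–L2), wild-type C57/BL6 and FFA3 knockout, digested with papain/L-cysteine then collagenase/dispase, triturated, cultured overnight on matrigel. Cells loaded with Fura 8-AM (3 μM, 20 min, 37 °C), perfused with HEPES buffer pH 7.4, ligand applied 3 min, then ionomycin 5 μM as positive control. Read-out: relative fluorescence by real-time imaging; N = 3 mice per genotype.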

[10] = Chemical stability of compound in DMSO at 4 degree C measured after 7 days by NMR analysis; type: physicochemical; details: read-out: Stability
[11] = Chemical stability of compound in DMSO assessed as compound degradation at 25 degree C measured after 30 days by NMR analysis; type: physicochemical; details: 720 h
[12] = Chemical stability of compound in DMSO at 25 degree C measured after 7 days by NMR analysis; type: physicochemical; details: read-out: Stability
[13] = tested on: DRG neuron; experiment: Effect on intracellular calcium level in FFA3 knock out C57/BL6 mouse DRG neurons at 5 uM by Fura-8/AM staining based inverted fluorescence microscopy; type: functional, cell-based
Procedure, shortened: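 DRGs from T9–L2 spinal cord of FFA3 knock-out and wild-type C57/BL6 mice; papain/L-cysteine then collagenase/dispase digestion (20 min each, 37 °C), trituration, matrigel coverslips, overnight culture in DMEM/10% FCS. Fura 8-AM (3 μM) loading 20 min, 37 °C; perfusion with HEPES buffer pH 7.4 at room temperature; ligand applied 3 min, then ionomycin 5 μM. Relative fluorescence; N = 3 mice.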

[14] = Chemical stability of compound in DMSO at 4 degree C measured after 30 days by NMR analysis; type: physicochemical; details: read-out: Stability
[15] = molecular target: T1, Free fatty acid receptor 3 (Homo sapiens); remark: listed apart in the source
[16] = molecular target: T3, Free fatty acid receptor 3; experiment: Agonist activity at human FFA3 receptor stably expressed in Flp-In T-Rex HEK293 cell membrane assessed as stimulation of [35S]-GTPgammaS binding measured after 1 hr in presence of GDP by liquid scintillation spectrometry
[17] = molecular target: T3, Free fatty acid receptor 3
[18] = molecular target: T1, Free fatty acid receptor 3 (Homo sapiens); experiment: Negative allosteric modulation at human FFA3 receptor stably expressed in Flp-In T-Rex HEK293 cells cotransfected with eYFP assessed as effect on forskolin-induced cAMP production at 30 uM measured after 1 hr in presence of 3 uM propionate by fluorescence plate reader assay

Chain of Free fatty acid receptor 1 (Homo sapiens) (O14842 whole entry): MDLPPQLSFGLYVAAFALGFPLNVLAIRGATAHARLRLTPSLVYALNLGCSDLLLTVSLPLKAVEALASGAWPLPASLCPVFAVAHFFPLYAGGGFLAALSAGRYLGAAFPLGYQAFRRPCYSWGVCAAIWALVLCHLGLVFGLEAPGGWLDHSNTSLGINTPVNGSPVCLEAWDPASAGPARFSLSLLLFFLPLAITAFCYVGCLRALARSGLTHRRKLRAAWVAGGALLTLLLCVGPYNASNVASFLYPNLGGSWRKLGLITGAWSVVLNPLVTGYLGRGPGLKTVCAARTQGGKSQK
Chain of Voltage-dependent L-type calcium channel subunit alpha-1C (Q13936 whole entry): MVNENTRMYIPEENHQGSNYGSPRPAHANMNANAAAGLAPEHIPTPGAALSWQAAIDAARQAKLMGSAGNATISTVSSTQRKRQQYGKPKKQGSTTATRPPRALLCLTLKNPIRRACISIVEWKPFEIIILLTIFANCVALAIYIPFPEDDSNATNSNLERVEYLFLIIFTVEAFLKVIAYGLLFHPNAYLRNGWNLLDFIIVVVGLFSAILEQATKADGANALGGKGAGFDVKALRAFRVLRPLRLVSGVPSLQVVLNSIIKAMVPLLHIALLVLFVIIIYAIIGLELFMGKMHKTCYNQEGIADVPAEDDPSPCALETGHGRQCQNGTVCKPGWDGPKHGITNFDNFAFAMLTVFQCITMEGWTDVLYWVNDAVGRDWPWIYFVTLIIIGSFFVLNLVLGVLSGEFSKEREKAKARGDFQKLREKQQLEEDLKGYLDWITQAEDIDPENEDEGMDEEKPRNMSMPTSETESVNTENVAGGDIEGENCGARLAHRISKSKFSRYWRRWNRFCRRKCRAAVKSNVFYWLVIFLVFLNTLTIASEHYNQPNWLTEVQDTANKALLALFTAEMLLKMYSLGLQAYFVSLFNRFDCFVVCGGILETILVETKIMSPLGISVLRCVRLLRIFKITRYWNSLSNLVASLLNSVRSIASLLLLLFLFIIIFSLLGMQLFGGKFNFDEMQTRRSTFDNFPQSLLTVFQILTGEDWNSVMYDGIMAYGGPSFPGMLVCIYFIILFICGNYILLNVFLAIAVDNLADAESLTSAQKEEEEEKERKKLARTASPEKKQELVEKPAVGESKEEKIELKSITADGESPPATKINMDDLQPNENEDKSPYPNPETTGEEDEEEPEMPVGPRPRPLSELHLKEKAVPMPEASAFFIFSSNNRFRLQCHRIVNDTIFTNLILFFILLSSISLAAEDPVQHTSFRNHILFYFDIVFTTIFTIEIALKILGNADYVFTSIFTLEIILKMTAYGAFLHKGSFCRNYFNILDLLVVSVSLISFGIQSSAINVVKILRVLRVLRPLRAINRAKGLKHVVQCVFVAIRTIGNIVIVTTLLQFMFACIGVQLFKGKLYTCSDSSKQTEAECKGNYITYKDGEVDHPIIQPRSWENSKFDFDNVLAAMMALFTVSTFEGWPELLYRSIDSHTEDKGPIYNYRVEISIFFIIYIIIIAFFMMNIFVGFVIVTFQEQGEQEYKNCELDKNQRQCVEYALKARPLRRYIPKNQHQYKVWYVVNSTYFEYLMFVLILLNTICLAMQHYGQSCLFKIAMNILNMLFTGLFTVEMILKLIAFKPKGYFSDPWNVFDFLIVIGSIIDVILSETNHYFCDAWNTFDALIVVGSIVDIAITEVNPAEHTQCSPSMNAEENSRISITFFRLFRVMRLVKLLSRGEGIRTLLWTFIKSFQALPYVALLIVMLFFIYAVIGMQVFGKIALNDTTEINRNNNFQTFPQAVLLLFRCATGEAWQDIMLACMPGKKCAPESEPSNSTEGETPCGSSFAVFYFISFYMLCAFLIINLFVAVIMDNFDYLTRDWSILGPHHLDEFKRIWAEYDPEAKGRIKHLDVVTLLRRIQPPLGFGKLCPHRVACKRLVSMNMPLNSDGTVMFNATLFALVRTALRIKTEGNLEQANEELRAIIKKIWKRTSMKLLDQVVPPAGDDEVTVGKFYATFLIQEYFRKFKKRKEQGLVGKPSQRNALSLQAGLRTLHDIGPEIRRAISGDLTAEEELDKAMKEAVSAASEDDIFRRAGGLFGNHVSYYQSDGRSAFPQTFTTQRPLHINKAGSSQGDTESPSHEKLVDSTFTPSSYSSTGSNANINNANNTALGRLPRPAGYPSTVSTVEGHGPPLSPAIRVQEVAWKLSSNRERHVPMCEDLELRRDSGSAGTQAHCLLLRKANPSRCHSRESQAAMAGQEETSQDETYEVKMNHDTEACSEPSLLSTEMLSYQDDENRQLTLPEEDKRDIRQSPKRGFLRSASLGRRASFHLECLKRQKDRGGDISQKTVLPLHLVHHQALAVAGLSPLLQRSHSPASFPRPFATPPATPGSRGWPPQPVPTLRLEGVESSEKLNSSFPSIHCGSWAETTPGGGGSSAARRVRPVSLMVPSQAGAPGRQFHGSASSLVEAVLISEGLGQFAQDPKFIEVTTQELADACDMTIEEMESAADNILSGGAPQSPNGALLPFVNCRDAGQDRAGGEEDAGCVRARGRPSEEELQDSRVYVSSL
Chain of G-protein coupled receptor 84 (Homo sapiens) (Q9NQS5 whole entry): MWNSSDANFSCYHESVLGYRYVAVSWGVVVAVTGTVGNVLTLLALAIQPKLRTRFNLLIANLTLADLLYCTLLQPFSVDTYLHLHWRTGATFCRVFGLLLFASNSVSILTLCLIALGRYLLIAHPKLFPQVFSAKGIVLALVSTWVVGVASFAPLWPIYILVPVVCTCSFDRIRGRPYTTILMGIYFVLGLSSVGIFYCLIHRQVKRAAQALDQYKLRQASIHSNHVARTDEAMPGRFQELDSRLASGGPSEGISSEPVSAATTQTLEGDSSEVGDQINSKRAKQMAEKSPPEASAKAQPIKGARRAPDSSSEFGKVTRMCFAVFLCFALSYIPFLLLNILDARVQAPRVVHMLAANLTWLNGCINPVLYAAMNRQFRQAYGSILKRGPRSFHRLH

SMILES: Cc1ccccc1NC(=O)C1=C(c2ccccc2)NC2=C(C(=O)CCC2)C1c1ccco1 (centres undefined)
pEC50 [1]: inactive

SMILES: CC1=C(C(=O)Nc2cc(Cl)ccc2Cl)C(CNC(=O)OC(C)(C)C)C2=C(CCCC2=O)N1 (centres undefined)
pEC50 [1]: inactive

SMILES: Cc1ccccc1NC(=O)c1c(C)nc2c(c1-c1ccco1)C(=O)CCC2
pEC50 [2]: inactive
pEC50 [1]: inactive

SMILES: COC(=O)C1=C(C)NC(C)=C(C(=O)Nc2ccccc2C)C1CC(C)C (centres undefined)
pEC50 [1]: inactive

SMILES: COC(=O)C1=C(C)NC2=C(C(=O)CCC2)C1CC(C)C (centres undefined)
pEC50 [1]: inactive

SMILES: CC1=C(C(=O)Nc2ccccc2C)C(c2ccco2)C2=C(CCCC2=O)N1 (centres undefined)
inhibition (INH) [3]: Not Active
Activity [4]: inactive
Activity [5]: inactive
Activity [6]: inactive
EC50 [7]: 0.537 µM
Activity [8]: inactive

inhibition (INH) [3]: Not Active
Activity [4]: inactive
Activity [5]: inactive
Activity [9]: Active
Activity [6]: inactive
remaining at 168 h [10]: 100%
Stability [11]: Unstable
remaining at 168 h [12]: 100%
Activity [8]: inactive
remaining at 720 h [14]: 100%
SMILES: CCCC1C(C(=O)Nc2cc(Cl)ccc2Cl)=C(C)NC2=C1C(=O)CCC2 (centres undefined)
Activity [13]: inactive

SMILES: CC1=C(C(=O)Nc2ccccc2C)C(c2ccccc2Br)C2=C(CCCC2=O)N1 (centres undefined)
pEC50 [15]: inactive

EC50 [16]: 10.7 µM
EC50 [17]: 11.7 µM
SMILES: CCC(=O)O [PROPIONIC ACID]

inhibition (INH) [3]: Not Active
Activity [4]: inactive
Activity [5]: inactive
Activity [6]: inactive
Activity [8]: inactive
SMILES: CC1=C(C(=O)Nc2cc(Cl)ccc2Cl)C(C2CCCC2)C2=C(CCCC2=O)N1 (centres undefined)

SMILES: CC1=C(C(=O)Nc2ccccc2C)C(CC(C)C)C(C(=O)c2ccccc2)=C(C)N1 (centres undefined)
pEC50 [2]: inactive
pEC50 [1]: inactive

SMILES: CCN(CC)CCOCC1C(C(=O)Nc2cc(Cl)ccc2Cl)=C(C)NC2=C1C(=O)CCC2 (centres undefined)
pEC50 [1]: inactive

SMILES: CC1=C(C(=O)Nc2cc(Cl)ccc2Cl)C(CN)C2=C(CCCC2=O)N1 (centres undefined)
pEC50 [1]: inactive

SMILES: CC1=C(C(=O)Nc2cc(Cl)ccc2Cl)C(CC2CCN(C(=O)OC(C)(C)C)CC2)C2=C(CCCC2=O)N1 (centres undefined)
pEC50 [1]: inactive
Activity [18]: Active

SMILES: CC1=C(C(=O)Nc2cc(Cl)ccc2Cl)C(CC2CCNCC2)C2=C(CCCC2=O)N1 (centres undefined)
pEC50 [1]: inactive

inhibition (INH) [3]: Not Active
Activity [4]: inactive
Activity [5]: inactive
Activity [6]: inactive
Activity [8]: inactive
SMILES: CC1=C(C(=O)Nc2cc(Cl)ccc2Cl)C(c2ccco2)C2=C(CCCC2=O)N1 (centres undefined)

SMILES: CC1=C(C(=O)c2ccccc2)C(CC(C)C)C2=C(CCCC2=O)N1 (centres undefined)
pEC50 [1]: inactive
